Measured values: ChEMBL document CHEMBL4406880, “Design, synthesis, and bioactivity of dihydropyrimidine derivatives as kinesin spindle protein inhibitors” (Bioorg Med Chem, 2019)

What was measured:
Format in all cases: functional
NCI-H460 = assay: Growth inhibition of human NCI-H460 cells assessed as cell viability at 1 uM incubated for 48 hrs by sulforhodamine B assay; conditions: NCI-H460, 48 h, read-out: Activity
PC-3 = assay: Growth inhibition of human PC3 cells assessed as cell viability at 100 uM incubated for 48 hrs by sulforhodamine B assay; conditions: PC-3, 48 h, read-out: Activity
SNB-75 = assay: Growth inhibition of human SNB75 cells assessed as cell viability at 100 uM incubated for 48 hrs by sulforhodamine B assay; conditions: SNB-75, 48 h, read-out: Activity
HOP-92 [1] = assay: Growth inhibition of human HOP92 cells assessed as cell viability at 100 uM incubated for 48 hrs by sulforhodamine B assay; conditions: HOP-92, 48 h, read-out: Activity
T47D = assay: Growth inhibition of human T47D cells assessed as cell viability at 100 uM incubated for 48 hrs by sulforhodamine B assay; conditions: read-out: Activity
CAKI-1 = assay: Growth inhibition of human Caki1 cells assessed as cell viability at 100 uM incubated for 48 hrs by sulforhodamine B assay; conditions: CAKI-1, 48 h, read-out: Activity
COLO 205 = assay: Growth inhibition of human COLO205 cells incubated for 48 hrs by sulforhodamine B assay; conditions: COLO 205, 48 h
Outline: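 NCI-60 five-dose mode: five tenfold dilutions (0.01, 0.1, 1, 10, 100 µM) are applied for 48 h to cells in RPMI 1640 with 5% FBS at 37 °C. Endpoint is TCA fixation with sulforhodamine B read at 515 nm. % growth comes from the 0 h and control absorbances. GI50 is the concentration giving a 50% reduction in net cell growth.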

HOP-92 [2] = assay: Growth inhibition of human HOP92 cells assessed as cell viability at 0.1 uM incubated for 48 hrs by sulforhodamine B assay; conditions: HOP-92, 48 h, read-out: Activity
LOX IMVI = assay: Growth inhibition of human LOXIMVI cells assessed as cell viability at 0.1 uM incubated for 48 hrs by sulforhodamine B assay; conditions: read-out: Activity
KM12 = assay: Growth inhibition of human KM12 cells assessed as cell viability at 1 uM incubated for 48 hrs by sulforhodamine B assay; conditions: KM12, 48 h, read-out: Activity
DU-145 = assay: Growth inhibition of human DU145 cells assessed as cell viability at 1 uM incubated for 48 hrs by sulforhodamine B assay; conditions: DU-145, 48 h, read-out: Activity
HOP-92 [3] = assay: Growth inhibition of human HOP92 cells assessed as cell viability at 1 uM incubated for 48 hrs by sulforhodamine B assay; conditions: HOP-92, 48 h, read-out: Activity
NCI-H226 [4] = assay: Growth inhibition of human NCI-H226 cells assessed as cell viability at 0.1 uM incubated for 48 hrs by sulforhodamine B assay; conditions: NCI-H226, 48 h, read-out: Activity
UO-31 = assay: Growth inhibition of human UO31 cells incubated for 48 hrs by sulforhodamine B assay; conditions: UO-31, 48 h
Outline: (§1)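 NCI-60 five-dose SRB assay. Cells were exposed for 48 h to tenfold dilutions of 0.01, 0.1, 1, 10 and 100 µM, in RPMI 1640 with 5% FBS. Plates fixed with TCA at the time of drug addition served as the time-zero reference. GI50 is the concentration giving a 50% reduction in net growth. TGI is total growth inhibition. LC50 is a net 50% loss of the initial cells.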

SF-295 = assay: Growth inhibition of human SF295 cells assessed as cell viability at 1 uM incubated for 48 hrs by sulforhodamine B assay; conditions: SF-295, 48 h, read-out: Activity
MDA-MB-435 = assay: Growth inhibition of human MDA-MB-435 cells assessed as cell viability at 0.001 uM incubated for 48 hrs by sulforhodamine B assay relative to control; conditions: MDA-MB-435, 48 h, read-out: Activity
786-0 = assay: Growth inhibition of human 786-0 cells assessed as cell viability at 0.001 uM incubated for 48 hrs by sulforhodamine B assay relative to control; conditions: 786-0, 48 h, read-out: Activity
SK-MEL-28 = assay: Growth inhibition of human SK-MEL-28 cells assessed as cell viability at 0.001 uM incubated for 48 hrs by sulforhodamine B assay relative to control; conditions: SK-MEL-28, 48 h, read-out: Activity
Malme-3M = assay: Growth inhibition of human MALME-3M cells assessed as cell viability at 0.001 uM incubated for 48 hrs by sulforhodamine B assay relative to control; conditions: read-out: Activity
NCI-H226 [5] = assay: Growth inhibition of human NCI-H226 cells assessed as cell viability at 0.001 uM incubated for 48 hrs by sulforhodamine B assay relative to control; conditions: NCI-H226, 48 h, read-out: Activity
UACC-257 = assay: Growth inhibition of human UACC257 cells assessed as cell viability at 100 uM incubated for 48 hrs by sulforhodamine B assay; conditions: UACC-257, 48 h, read-out: Activity
UACC-62 = assay: Growth inhibition of human UACC62 cells incubated for 48 hrs by sulforhodamine B assay; conditions: UACC-62, 48 h; outline: as §1
TK-10 = assay: Growth inhibition of human TK10 cells assessed as cell viability at 1 uM incubated for 48 hrs by sulforhodamine B assay; conditions: TK-10, 48 h, read-out: Activity
Hs-578T = assay: Growth inhibition of human Hs 578T cells incubated for 48 hrs by sulforhodamine B assay
Outline: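 NCI-60 five-dose SRB assay in RPMI 1640 with 5% FBS, 37 °C, 5% CO2. Compound given at five tenfold dilutions, 0.01–100 µM, for 48 h. Adherent cells fixed with TCA, suspension cells with 16% final TCA. Bound SRB read at 515 nm and growth calculated against time-zero and untreated controls. GI50 taken from dose–response curves as the concentration giving a 50% decrease in net cell growth.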

SNB-19 = assay: Growth inhibition of human SNB19 cells incubated for 48 hrs by sulforhodamine B assay; conditions: SNB-19, 48 h; outline: as §1
[6] = read-out: LC50 (the source's name)
[7] = read-out: pLC50 (the source's name) (converted)

Question: Which results are given for CC1=C(C(=O)OCc2ccccc2)C(c2ccc3c(c2)OCO3)n2c(nc3ccccc32)N1 (racemic)?
Answer: viability at 1 µM (NCI-H460): 10%; viability at 100 µM (PC-3): 45%; viability at 100 µM (SNB-75): -24%; viability at 100 µM (HOP-92 [1]): 53%; viability at 100 µM (T47D): 34%; viability at 100 µM (CAKI-1): 23%; GI50 (COLO 205; read-out: GI50): 0.5 µM; LC50 (COLO 205; read-out: LC50): > 100 µM; TGI (COLO 205; read-out: TGI): > 100 µM; GI50 (COLO 205; read-out: pGI50 (converted)): 0.501 µM; LC50 (COLO 205; read-out: pLC50 (converted)): > 100 µM; TGI (COLO 205; read-out: pTGI): > 100 µM; viability at 0.1 µM (HOP-92 [2]): 70%; viability at 0.1 µM (LOX IMVI): 93%; viability at 1 µM (KM12): 19%; viability at 1 µM (DU-145): 33%; viability at 1 µM (HOP-92 [3]): 41%; viability at 0.1 µM (NCI-H226 [4]): 97%; GI50 (UO-31; read-out: GI50): 0.59 µM; CC50 (UO-31; [6]): > 100 µM; GI50 (UO-31; read-out: pGI50 (converted)): 0.589 µM; CC50 (UO-31; [7]): > 100 µM; TGI (UO-31; read-out: pTGI (converted)): 63.1 µM; viability at 1 µM (SF-295): 16%; viability at 0.001 µM (MDA-MB-435): 93%; viability at 0.001 µM (786-0): 94%; viability at 0.001 µM (SK-MEL-28): 98%; viability at 0.001 µM (Malme-3M): 94%; viability at 0.001 µM (NCI-H226 [5]): 93%; viability at 100 µM (UACC-257): 46%; GI50 (UACC-62; read-out: GI50): 0.38 µM; CC50 (UACC-62; [6]): > 100 µM; TGI (UACC-62; read-out: TGI): > 100 µM; GI50 (UACC-62; read-out: pGI50 (converted)): 0.38 µM; CC50 (UACC-62; [7]): > 100 µM; TGI (UACC-62; read-out: pTGI): > 100 µM; viability at 1 µM (TK-10): 71%; GI50 (Hs-578T; read-out: GI50): 0.28 µM; CC50 (Hs-578T; [6]): > 100 µM; TGI (Hs-578T; read-out: TGI): 23.8 µM; GI50 (Hs-578T; read-out: pGI50 (converted)): 0.282 µM; CC50 (Hs-578T; [7]): > 100 µM; TGI (Hs-578T; read-out: pTGI (converted)): 24 µM; GI50 (SNB-19; read-out: GI50): 0.56 µM; CC50 (SNB-19; [6]): > 100 µM; TGI (SNB-19; read-out: TGI): > 100 µM; GI50 (SNB-19; read-out: pGI50 (converted)): 0.562 µM; CC50 (SNB-19; [7]): > 100 µM; TGI (SNB-19; read-out: pTGI): > 100 µM
